# According to ChEMBL document CHEMBL1138890, “Development of N-2,4-pyrimidine-N-phenyl-N'-alkyl ureas as orally active inhibitors of tumor necrosis factor alpha (TNF-alpha) synthesis. Part 2” (Bioorg Med Chem Lett, 2006):
# Tests used:
# THP-1 [1] = assay: Inhibition of LPS-stimulated TNFalpha production in human THP1 cells; format: functional, cell-based
# [2] = Metabolism measured as percent loss of compound in Sprague-Dawley rat hepatocytes after 4 hrs; format: ADME, cell-based, Hepatocyte; conditions: read-out: Activity
# Procedure, shortened: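 Compound incubated with plated Sprague–Dawley rat hepatocytes for 4 h. Metabolism expressed as percent loss of parent compound.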
# [3] = Solubility in Sprague-Dawley rat; format: ADME, organism-based
# [4] = Half life in Sprague-Dawley rat; format: ADME, organism-based; conditions: in vivo
# [5] = Bioavailability in Sprague-Dawley rat; format: ADME, organism-based; conditions: in vivo
# [6] = Bioavailability in po dosed Sprague-Dawley rat; format: ADME, organism-based; conditions: in vivo
# Rattus norvegicus = assay: Reduction in severity of cartilage damage in Sprague-Dawley rat at 25 mg/kg; format: functional; set-up: scale not given: the % may be the effect or the level left
# Procedure, shortened: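 Osteoarthritis was induced in male Sprague–Dawley rats (200–225 g) under anesthesia by injecting 20 µL of 10 mg/mL monosodium iodoacetate into the patellar ligament region of the left knee, flexed 90°. Groups of 15 were dosed BID (about every 12 h) for 7 days with 25 mg/kg compound or vehicle (2.5 mL/kg). On day 22 the left joint was fixed in 10% formalin for 24–48 h and the tibial cartilage surface imaged. Damage severity was compared with vehicle (P < 0.05).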
# THP-1 [7] = assay: Inhibition of LPS-stimulated TNFalpha production in human THP1 cells at 10 uM; format: functional
Structure (SMILES),IC50 (THP-1 [1]) [nM],other results
O=C(NCc1ccccc1Cl)N(c1ccc(F)cc1)c1ccnc(NC2CCOCC2)n1,16,
COC[C@H](C)Nc1nccc(N(C(=O)NCc2ccc(Cl)c(Cl)c2)c2ccc(OC)cc2)n1,2070,
COc1ccc(N(C(=O)NCc2ccccc2Cl)c2ccnc(N[C@@H](C)C(C)(C)O)n2)cc1,9,metabolised at 4 h [2]: 32%; solubility [3]: < 10 µg/mL; half-life [4]: 1.9 h; bioavailability [5]: 1.9%
CCNC(=O)N(c1ccc(OC)cc1)c1ccnc(NC(C)C)n1,80,
CCNC(=O)N(c1ccc(OCC)cc1)c1ccnc(N[C@@H](C)COC)n1,276,
CC(C)Nc1nccc(N(C(=O)NCC2CCN(C(=O)OC(C)(C)C)CC2)c2ccc(F)cc2)n1,1160,
COC[C@H](C)Nc1nccc(N(C(=O)NCc2ccccc2Cl)c2ccc(F)cc2)n1,236,
CC(C)Nc1nccc(N(C(=O)NCCN2CCN(C(=O)OC(C)(C)C)CC2)c2ccc(F)cc2)n1,277,
COC[C@H](C)Nc1nccc(N(C(=O)NC2CCCCC2)c2ccc(OC)cc2)n1,467,
CC(C)Nc1nccc(N(C(=O)NCc2ccccn2)c2ccc(F)cc2)n1,30,
COC[C@H](C)Nc1nccc(N(C(=O)NCc2ccccc2Cl)c2ccc(OC)cc2)n1,148,
COC[C@H](C)Nc1nccc(N(C(=O)NCc2ccc(Cl)cc2Cl)c2ccc(OC)cc2)n1,611,
CCOc1ccc(N(C(=O)NCc2ccccc2Cl)c2ccnc(N[C@@H](C)COC)n2)cc1,56,
COc1ccc(N(C(=O)NCc2ccccc2Cl)c2ccnc(NC(C)C)n2)cc1,16,
CCNC(=O)N(c1ccc(OC)cc1)c1ccnc(N[C@@H](C)COC)n1,819,
CC(C)NC(=O)N(c1ccc(F)cc1)c1ccnc(NC(C)C)n1,74,
CCNC(=O)N(c1ccc(OC)cc1)c1ccnc(N[C@@H](C)C(C)(C)O)n1,28,metabolised at 4 h [2]: 32%; solubility [3]: 240 µg/mL; bioavailability [6]: 15%; Activity (Rattus norvegicus): 24%
CCNC(=O)N(c1ccc(F)cc1)c1ccnc(NC2CCOCC2)n1,86,metabolised at 4 h [2]: 16%; solubility [3]: 25 µg/mL; half-life [4]: 0.46 h; bioavailability [5]: 13.2%; Activity (Rattus norvegicus): 16%
CC(C)Nc1nccc(N(C(=O)NCc2ccncc2)c2ccc(F)cc2)n1,4,
CN(C)c1nccc(N(C(=O)NCc2ccccc2Cl)c2ccc(F)cc2)n1,,inhibition at 10 µM (THP-1 [7]): 35%
O=C(NCc1ccccc1Cl)N(c1ccc(F)cc1)c1ccnc(Nc2c(F)cccc2F)n1,,inhibition at 10 µM (THP-1 [7]): 25%
CCCCNC(=O)N(c1ccc(OC)cc1)c1ccnc(N[C@@H](C)COC)n1,324,
COc1ccc(N(C(=O)NCc2ccccc2C)c2ccnc(N[C@@H](C)C(C)(C)O)n2)cc1,37,
COc1ccc(N(C(=O)NCc2ccccc2OC)c2ccnc(N[C@@H](C)C(C)(C)O)n2)cc1,15,
CNc1nccc(N(C(=O)NCc2ccccc2Cl)c2ccc(OC)cc2)n1,,inhibition at 10 µM (THP-1 [7]): 3%
C[C@H](Nc1nccc(N(C(=O)NCc2ccccc2Cl)c2ccc(F)cc2)n1)C(C)(C)O,14,
CC(C)Nc1nccc(N(C(=O)NCC2CCNCC2)c2ccc(F)cc2)n1,16,
CC(C)Nc1nccc(N(C(=O)NCCN2CCNCC2)c2ccc(F)cc2)n1,119,
